Laboratory results: ChEMBL document CHEMBL4316611, “Design, synthesis and evaluation of novel (S)-tryptamine derivatives containing an allyl group and an aryl sulfonamide unit as anticancer agents” (Bioorg Med Chem Lett, 2019)

What was measured:
Type in all cases: functional, cell-based
[1] = system: HepG2; assay: Cytotoxicity in human HepG2 cells assessed as reduction in cell viability incubated for 48 hrs by MTT assay; details: HepG2, 48 h
Summary of the method: (§1)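 MTT viability assay; cells exposed continuously to compounds for 48 h. IC50 values reported as mean ± SD. Cisplatin served as positive control.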

[2] = system: HeLa; assay: Cytotoxicity in human HeLa cells assessed as reduction in cell viability incubated for 48 hrs by MTT assay; summary of the method: as §1
[3] = system: CNE; assay: Cytotoxicity in human CNE1 cells assessed as reduction in cell viability incubated for 48 hrs by MTT assay; summary of the method: as §1
[4] = system: A549; assay: Cytotoxicity in human A549 cells assessed as reduction in cell viability incubated for 48 hrs by MTT assay; details: A549, 48 h; summary of the method: as §1

| Structure (SMILES) | IC50 [1] | IC50 [2] | IC50 [3] | IC50 [4] |
| --- | --- | --- | --- | --- |
| C=CC[C@@H](Cc1c[nH]c2ccccc12)NS(=O)(=O)c1ccc(C(F)(F)F)cc1Cl | 33.1 µM | 44.8 µM | 36.1 µM | 53 µM |
| C=CC[C@@H](Cc1c[nH]c2ccccc12)NS(=O)(=O)c1ccc(C)cc1 | > 100 µM | > 100 µM |  |  |
| CCC[C@@H](Cc1c[nH]c2ccccc12)NS(=O)(=O)c1ccccc1 | 68.7 µM | 78.9 µM | 47.1 µM | 91.5 µM |
| C=CC[C@@H](Cc1c[nH]c2ccccc12)NS(=O)(=O)c1cc(C(F)(F)F)cc(C(F)(F)F)c1 | 21.9 µM | 30.2 µM | 24.1 µM | 35.6 µM |
| CCC[C@H](N)Cc1c[nH]c2ccccc12 | > 100 µM | > 100 µM | > 100 µM | > 100 µM |
| C=CC[C@@H](Cc1c[nH]c2ccccc12)NS(=O)(=O)c1cc(Br)cc(C(F)(F)F)c1 | 25.3 µM | 31.9 µM | 22.9 µM | 29.3 µM |
| C=CC[C@@H](Cc1c[nH]c2ccccc12)NS(=O)(=O)c1ccc(Br)c(F)c1 | 58.1 µM | 54.5 µM |  |  |
| C=CC[C@@H](Cc1c[nH]c2ccccc12)NS(=O)(=O)c1ccccc1OC(F)(F)F | 39.5 µM | 68.2 µM | 66.9 µM | 65.9 µM |
| C=CC[C@@H](Cc1c[nH]c2ccccc12)NS(=O)(=O)c1ccc(Cl)cc1F | 78.4 µM | 74.4 µM |  |  |
| C=CC[C@@H](Cc1c[nH]c2ccccc12)NS(=O)(=O)c1ccc(Cl)cc1Cl | 55.4 µM | 41.1 µM | 42.7 µM | 55.7 µM |
| C=CC[C@@H](Cc1c[nH]c2ccccc12)NS(=O)(=O)c1cc(F)c(Br)cc1F | 35.3 µM | 58.9 µM | 43.4 µM | 65 µM |
| C=CC[C@H](N)Cc1c[nH]c2ccccc12 | > 100 µM | > 100 µM | > 100 µM | > 100 µM |
| C=CC[C@@H](Cc1c[nH]c2ccccc12)NS(=O)(=O)c1cccc2c(N(C)C)cccc12 | 52 µM | 34.5 µM | 36 µM | 52.4 µM |
| C=CC[C@@H](Cc1c[nH]c2ccccc12)NS(=O)(=O)c1ccc(F)cc1Cl | 71.7 µM | 61.7 µM |  |  |
| C=CC[C@@H](Cc1c[nH]c2ccccc12)NS(=O)(=O)c1ccc(Cl)c(C(F)(F)F)c1 | 24.4 µM | 42.8 µM | 28.8 µM | 34.3 µM |
| C=CC[C@@H](Cc1c[nH]c2ccccc12)NS(=O)(=O)c1ccc(C(C)C)cc1 | 46.4 µM | 43.5 µM | 43.6 µM | 53 µM |
| C=CC[C@@H](Cc1c[nH]c2ccccc12)NS(=O)(=O)c1ccc(Br)cc1Cl | 54.3 µM | 53.5 µM | 38.5 µM | 48.8 µM |
| C=CC[C@@H](Cc1c[nH]c2ccccc12)NS(=O)(=O)c1ccc(C)c(F)c1 | 39.1 µM | 43.6 µM | 39.8 µM | 70.2 µM |
| C=CC[C@@H](Cc1c[nH]c2ccccc12)NS(=O)(=O)c1ccc(F)cc1 | > 100 µM | > 100 µM |  |  |
| C=CC[C@@H](Cc1c[nH]c2ccccc12)NS(=O)(=O)c1ccc(Br)c(C)c1 | 52.2 µM | 46.7 µM | 38.6 µM | 54.1 µM |
| C=CC[C@@H](Cc1c[nH]c2ccccc12)NS(=O)(=O)c1ccc(C(F)(F)F)cc1 | 51.8 µM | 41.7 µM | 38.1 µM | 49.9 µM |

| Structure (SMILES) | IC50 [1] | IC50 [2] | IC50 [3] | IC50 [4] |
| --- | --- | --- | --- | --- |
| C=CC[C@@H](Cc1c[nH]c2ccccc12)NS(=O)(=O)c1ccc(Cl)c([N+](=O)[O-])c1 | 89.7 µM | 53.2 µM |  |  |
| C=CC[C@@H](Cc1c[nH]c2ccccc12)NS(=O)(=O)c1ccc(CCC)cc1 | 58.4 µM | 67.1 µM |  |  |
| C=CC[C@@H](Cc1c[nH]c2ccccc12)NS(=O)(=O)c1cccc(C(F)(F)F)c1 | 46.9 µM | 45.1 µM | 40.7 µM | 52.1 µM |
| C=CC[C@@H](Cc1c[nH]c2ccccc12)NS(=O)(=O)c1c(C)c(C)cc(C)c1C | 24.7 µM | 26.1 µM | 26.3 µM | 29.9 µM |
| C=CC[C@@H](Cc1c[nH]c2ccccc12)NS(=O)(=O)c1ccc(-c2ccccc2)cc1 | 43 µM | 34.5 µM | 34.5 µM | 33.6 µM |
| C=CC[C@@H](Cc1c[nH]c2ccccc12)NS(=O)(=O)c1ccc(F)c(Cl)c1 | 38.2 µM | 33.8 µM | 34.2 µM | 41.6 µM |
| C=CC[C@@H](Cc1c[nH]c2ccccc12)NS(=O)(=O)c1c(C)cc(C)cc1C | 37.2 µM | 35.3 µM | 31.5 µM | 40.4 µM |
| C=CC[C@@H](Cc1c[nH]c2ccccc12)NS(=O)(=O)c1cccc(Br)c1 | 58.9 µM | 40.5 µM | 48 µM | 52.1 µM |
| CCC[C@@H](Cc1c[nH]c2ccccc12)NS(=O)(=O)c1c(C(C)C)cc(C(C)C)cc1C(C)C | 30.8 µM | 16.4 µM | 17.8 µM | 39.8 µM |
| C=CC[C@@H](Cc1c[nH]c2ccccc12)NS(=O)(=O)c1ccc(Cl)cc1[N+](=O)[O-] | 71.3 µM | 67.9 µM |  |  |
| C=CC[C@@H](Cc1c[nH]c2ccccc12)NS(=O)(=O)c1ccc(F)c(C(F)(F)F)c1 | 36.3 µM | 32 µM | 27 µM | 38.5 µM |
| C=CC[C@@H](Cc1c[nH]c2ccccc12)NS(=O)(=O)c1ccccc1Cl | > 100 µM | > 100 µM |  |  |
| C=CC[C@@H](Cc1c[nH]c2ccccc12)NS(=O)(=O)c1cc(Cl)c(F)cc1F | 33.2 µM | 46.9 µM | 34.2 µM | 50.7 µM |
| C=CC[C@@H](Cc1c[nH]c2ccccc12)NS(=O)(=O)c1ccc(Br)cc1 | 39.6 µM | 61 µM | 41.2 µM | 58.6 µM |
| C=CC[C@@H](Cc1c[nH]c2ccccc12)NS(=O)(=O)c1ccc(C(F)(F)F)cc1Br | 42.1 µM | 39.3 µM | 34.4 µM | 43.9 µM |
| C=CC[C@@H](Cc1c[nH]c2ccccc12)NS(=O)(=O)c1ccc(C(F)(F)F)cc1[N+](=O)[O-] | 40.4 µM | 35.7 µM | 39.3 µM | 74.2 µM |
| C=CC[C@@H](Cc1c[nH]c2ccccc12)NS(=O)(=O)c1cc(C)ccc1C | 44.6 µM | 45.6 µM | 42 µM | 48.3 µM |
| C=CC[C@@H](Cc1c[nH]c2ccccc12)NS(=O)(=O)c1ccc(Br)cc1F | 58.7 µM | 58.5 µM |  |  |
| C=CC[C@@H](Cc1c[nH]c2ccccc12)NS(=O)(=O)c1ccccc1 | 58.4 µM | 69.5 µM | 40.8 µM | 77.1 µM |
| C=CC[C@@H](Cc1c[nH]c2ccccc12)NS(=O)(=O)c1ccc2ccccc2c1 | 44.9 µM | 52.7 µM | 45.2 µM | 55.5 µM |
| C=CC[C@@H](Cc1c[nH]c2ccccc12)NS(=O)(=O)c1ccc(OC(F)(F)F)cc1 | 36 µM | 57.3 µM | 39.9 µM | 57.8 µM |
